How the values were obtained:
[1] = biological target: T1, GGTase II (Homo sapiens, UniProt P53611+Q92696); details: cited from earlier work
T1 sequence (Q92696 1-567): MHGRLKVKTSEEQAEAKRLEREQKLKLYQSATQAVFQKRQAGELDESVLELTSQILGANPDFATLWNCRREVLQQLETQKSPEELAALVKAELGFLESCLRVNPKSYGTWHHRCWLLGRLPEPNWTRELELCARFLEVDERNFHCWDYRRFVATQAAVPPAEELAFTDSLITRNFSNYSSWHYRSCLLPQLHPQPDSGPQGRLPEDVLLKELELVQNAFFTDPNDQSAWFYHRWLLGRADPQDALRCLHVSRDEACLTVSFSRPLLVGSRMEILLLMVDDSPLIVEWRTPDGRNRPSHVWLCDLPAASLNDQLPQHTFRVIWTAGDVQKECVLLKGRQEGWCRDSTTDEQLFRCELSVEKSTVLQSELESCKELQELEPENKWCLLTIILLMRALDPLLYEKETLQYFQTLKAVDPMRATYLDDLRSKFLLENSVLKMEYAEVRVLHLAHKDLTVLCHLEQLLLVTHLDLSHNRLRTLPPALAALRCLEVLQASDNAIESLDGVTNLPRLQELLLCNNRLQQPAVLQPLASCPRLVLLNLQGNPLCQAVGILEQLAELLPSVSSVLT
T1 sequence (P53611 1-331): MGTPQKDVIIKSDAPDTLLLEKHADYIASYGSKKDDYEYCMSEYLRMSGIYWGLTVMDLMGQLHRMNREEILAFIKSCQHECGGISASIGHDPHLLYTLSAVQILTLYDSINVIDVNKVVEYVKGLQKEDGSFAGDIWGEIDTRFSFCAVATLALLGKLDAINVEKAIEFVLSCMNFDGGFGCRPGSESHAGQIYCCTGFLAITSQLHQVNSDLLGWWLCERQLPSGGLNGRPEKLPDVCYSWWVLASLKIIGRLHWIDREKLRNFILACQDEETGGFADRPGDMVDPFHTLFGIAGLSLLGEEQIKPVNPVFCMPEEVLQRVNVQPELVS

[2] = tested on: geranylgeranyl diphosphate synthase (GGDPS); details: cited from earlier work
[3] = tested on: RPMI-8226 cells; experiment: intracellular lambda light chain ELISA; assay type: cell-based, human; details: 48 hours, 5 mM, vs untreated control
Procedure, shortened: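 RPMI-8226 cells were incubated for 48 hours with test compound at 5 mM, alongside untreated and lovastatin (20 μM) controls. Intracellular lambda light chain was quantified by ELISA and expressed as percent of untreated control, mean + SD, n=3. Significance versus untreated cells was assessed by unpaired two-tailed t-test at p<0.05.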

[4] = tested on: Rab6 geranylgeranylation in RPMI-8226 cells; experiment: immunoblot for membrane-bound Rab6; assay type: cell-based, human; details: 48 hours, 5 mM, detergent (membrane) fraction
Procedure, shortened: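 RPMI-8226 human myeloma cells were exposed to test compound at 5 mM or left untreated for 48 hours, with lovastatin at 20 μM as a global prenylation-disruption control. Cells were lysed by Triton X-114 partitioning to give the detergent (membrane) fraction, which was immunoblotted for Rab6 with calnexin as the loading control. Blots are representative of two independent studies.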

[5] = tested on: farnesyl diphosphate synthase (FDPS); details: cited from earlier work

Row | SMILES | intracellular lambda light chain accumulation [3] | membrane-bound Rab6 level [4] | activity against FDPS [5] | also measured
1 | O=C(O)C(O)(Cc1cnc2ccccn12)P(=O)(O)O (single isomer, unassigned; enantiomer 4) [(+)-enantiomer 4] |  |  |  | activity of (+)-enantiomer relative to (−)-enantiomer [1]: ~ 60 fold; inhibition of other enzyme involved in isoprenoid biosynthesis, probably GGDPS [2]: weak inhibition
2 | O=C(O)C(O)(Cc1cccnc1)P(=O)(O)O (stereo not drawn) [compound 1, 2-(3-pyridinyl)-1-hydroxyethylidene-1,1-phosphonocarboxylic acid] | induce an accumulation of intracellular light chain | induces a decrease in the amount of membrane-bound Rab6 | show little activity against FDPS | difference in activity between the enantiomers [1]: ~ 4 fold
3 | O=C(O)C(Cc1cccnc1)P(=O)(O)O (stereo not drawn) [compound 2, 2-(3-pyridinyl)-1-ethylidene-1,1-phosphonocarboxylic acid] | do not significantly alter light chain trafficking | diminished the level of membrane-bound Rab6 to a lesser extent | show little activity against FDPS | GGTase II potency relative to PEHPC [1]: potency similar to PEHPC
5 | O=C(O)C(O)(Cc1ccc[n+]([O-])c1)P(=O)(O)O (stereo not drawn) [compound 6] | induce an accumulation of intracellular light chain | diminished the level of membrane-bound Rab6 to a lesser extent |  | 
6 | O=C(O)C(Cc1ccc[n+]([O-])c1)P(=O)(O)O (stereo not drawn) [compound 7] | do not significantly alter light chain trafficking | did not decrease membrane-bound Rab6 levels |  | 
